ChEMBL document CHEMBL2029221, “Acylprolinamides: a new class of peptide deformylase inhibitors with in vivo antibacterial activity” (Bioorg Med Chem Lett, 2012)
In brackets after ≈: the same amount, converted by molar mass.

Tests used:
Staphylococcus aureus = assay: Antibacterial activity against Staphylococcus aureus Oxford by broth microdilution method; format: functional
Summary of the method: (§1)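 Broth microdilution following NCCLS document M7-A4. Serial two-fold dilutions from 0.06 to 64 mcg/ml were tested. The MIC was the lowest concentration preventing visible growth, with the endpoint read with the aid of a mirror reader.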

[1] = Metabolic stability of the compound in human blood assessed as compound remaining at 2000 ng/mL after 2 hrs; format: ADME, tissue-based; details: read-out: Stability
Summary of the method: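 Samples (n = 3) were spiked into fresh human blood at 2000 ng/mL, incubated at 37 °C for 120 min, and reported as % recovered at 2 h.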

[2] = Inhibition of Haemophilus influenzae PDF assessed as formate release from fMAS peptide substrate after 20 mins by formate dehydrogenase coupled assay
Summary of the method: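 Coupled assay in which formate released from the fMAS peptide is oxidized by formate dehydrogenase, reducing NAD to NADH, read as the rise in absorbance at 340. Reactions were started by adding PDF and velocities measured for 20 min at 25 °C. Values are the mean of at least 2 runs.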

Streptococcus pneumoniae [3] = assay: Antibacterial activity against Streptococcus pneumoniae 1629 by broth microdilution method; format: functional; summary of the method: as §1
Moraxella catarrhalis = assay: Antibacterial activity against Moraxella catarrhalis 1502 by broth microdilution method; format: functional; summary of the method: as §1
[4] = Metabolic stability of the compound in rat blood assessed as compound remaining at 2000 ng/mL after 2 hrs; format: ADME, tissue-based; details: read-out: Stability
Haemophilus influenzae [5] = assay: Antibacterial activity against Haemophilus influenzae Q1 by broth microdilution method; format: functional; summary of the method: as §1
Peptide deformylase [6] = biological target: T1, Peptide deformylase (Streptococcus pneumoniae serotype 4 (strain ATCC BAA-334 / TIGR4), UniProt Q9F2F0); assay: Inhibition of Streptococcus pneumoniae PDF assessed as formate release from fMAS peptide substrate after 20 mins by formate dehydrogenase coupled assay
T1 sequence (Q9F2F0 whole entry): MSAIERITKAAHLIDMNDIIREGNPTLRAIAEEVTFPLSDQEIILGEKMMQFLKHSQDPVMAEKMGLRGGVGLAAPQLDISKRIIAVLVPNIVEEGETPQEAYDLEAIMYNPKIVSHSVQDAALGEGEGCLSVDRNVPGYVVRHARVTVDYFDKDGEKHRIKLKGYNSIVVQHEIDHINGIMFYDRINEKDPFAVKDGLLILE

Peptide deformylase [7] = biological target: T2, Peptide deformylase (Staphylococcus aureus, UniProt P68826); assay: Inhibition of Staphylococcus aureus PDF assessed as formate release from fMAS peptide substrate after 20 mins by formate dehydrogenase coupled assay
T2 sequence (P68826 whole entry): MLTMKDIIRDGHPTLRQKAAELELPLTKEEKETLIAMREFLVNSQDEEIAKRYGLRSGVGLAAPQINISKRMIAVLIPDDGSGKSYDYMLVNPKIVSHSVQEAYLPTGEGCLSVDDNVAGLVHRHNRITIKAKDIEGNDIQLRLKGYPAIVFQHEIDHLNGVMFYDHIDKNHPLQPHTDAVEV

Enterococcus faecalis = assay: Antibacterial activity against Enterococcus faecalis 7 by broth microdilution method; format: functional; summary of the method: as §1
[8] = Oral bioavailability in monkey at 5.1 mg/kg; format: ADME, organism-based, Macaca mulatta; details: rhesus monkey, in vivo
Summary of the method: (§2)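 Single-compound pharmacokinetics with n = 3 per species, given i.v. and p.o. Reported measures are plasma clearance after i.v. dosing, dose-normalized AUC(0–inf) after oral dosing, and oral bioavailability.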

[9] = Oral bioavailability in dog at 6.5 mg/kg; format: ADME, organism-based, Canis lupus familiaris; details: in vivo; summary of the method: as §2
Canis familiaris = assay: Dose normalized AUC (0 to infinity) in dog at 6.5 mg/kg, po; format: ADME, organism-based, Canis lupus familiaris; set-up: dose 6.5 mg/kg, route oral; details: in vivo; summary of the method: as §2
Rhesus monkey = assay: Dose normalized AUC (0 to infinity) in monkey at 5.1 mg/kg, po; format: ADME, organism-based, Macaca mulatta; set-up: dose 5.1 mg/kg, route oral; details: in vivo; summary of the method: as §2
Streptococcus pneumoniae [10] = assay: Antibacterial activity against Streptococcus pneumoniae 1629 infected in rat respiratory tract infection model assessed as reduction in bacterial count at 75 mg/kg, po bid for 4 days relative to control; format: functional
Summary of the method: (§3)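 Rat respiratory tract infection models with oral b.i.d. dosing. Efficacy was read as bacterial lung counts (log10 cfu/mL) compared with non-treated controls.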

Streptococcus pneumoniae [11] = assay: Antibacterial activity against Streptococcus pneumoniae 1629 infected in rat respiratory tract infection model assessed as reduction in bacterial count at 150 mg/kg, po bid for 4 days relative to control; format: functional; summary of the method: as §3
[12] = Plasma clearance in dog at 4.5 mg/kg, iv; format: ADME, organism-based, Canis lupus familiaris; set-up: dose 4.5 mg/kg, route intravenous; summary of the method: as §2
Rattus norvegicus = assay: Dose normalized AUC (0 to infinity) in rat at 27.1 mg/kg, po; format: ADME, organism-based; set-up: dose 27.1 mg/kg, route oral; details: in vivo; summary of the method: as §2
[13] = Oral bioavailability in rat at 27.1 mg/kg; format: ADME, organism-based; details: in vivo
Summary of the method: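 Rat oral bioavailability (n = 3) was estimated from a non-crossover study comparing i.v. and p.o. dosing.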

[14] = Plasma clearance in monkey at 3 mg/kg, iv; format: ADME, organism-based, Macaca mulatta; set-up: dose 3 mg/kg, route intravenous; details: rhesus monkey; summary of the method: as §2
Haemophilus influenzae [15] = assay: Antibacterial activity against Haemophilus influenzae H128 infected in rat respiratory tract infection model assessed as reduction in bacterial count at 300 mg/kg, po bid for 2 days relative to control; format: functional; summary of the method: as §3

MIC (Staphylococcus aureus) | remaining at 2 h, 2000 ng/mL [1] | IC50 [2] | MIC (Streptococcus pneumoniae [3]) | MIC (Moraxella catarrhalis) | remaining at 2 h, 2000 ng/mL [4] | MIC (Haemophilus influenzae [5]) | IC50 (Peptide deformylase [6]) | IC50 (Peptide deformylase [7]) | MIC (Enterococcus faecalis) | Compound | other results
2 µg/mL (≈ 5.06 µM) | 80.6% | 18 nM | 2 µg/mL (≈ 5.06 µM) | ≤ 0.06 µg/mL | 29% | 2 µg/mL (≈ 5.06 µM) | 1.3 nM | 10 nM | 4 µg/mL (≈ 10.1 µM) | CC(C)(C)C(=O)NC(=O)[C@@H]1CCCN1C(=O)[C@H](CC1CCCC1)CN(O)C=O | 
1 µg/mL (≈ 2.41 µM) |  | 3.8 nM | 0.25 µg/mL (≈ 0.602 µM) | ≤ 0.06 µg/mL | 27.2% | 0.5 µg/mL (≈ 1.2 µM) |  |  | 1 µg/mL (≈ 2.41 µM) | O=CN(O)C[C@@H](CC1CCCC1)C(=O)N1CCC[C@H]1C(=O)NC(=O)c1ccccc1 | 
0.25 µg/mL (≈ 0.629 µM) | 49.6% | 4.7 nM | 0.25 µg/mL (≈ 0.629 µM) | ≤ 0.06 µg/mL | 0% | 0.25 µg/mL (≈ 0.629 µM) | 0.48 nM | 2 nM | 4 µg/mL (≈ 10.1 µM) | CC(C)OC(=O)NC(=O)[C@@H]1CCCN1C(=O)[C@H](CC1CCCC1)CN(O)C=O | 
1 µg/mL (≈ 2.43 µM) | 52% | 3.2 nM | 0.25 µg/mL (≈ 0.608 µM) | ≤ 0.06 µg/mL | 27.6% | 0.25 µg/mL (≈ 0.608 µM) | 0.52 nM | 3.4 nM | 1 µg/mL (≈ 2.43 µM) | CC(C)(C)OC(=O)NC(=O)[C@@H]1CCCN1C(=O)[C@H](CC1CCCC1)CN(O)C=O | 
0.5 µg/mL (≈ 1.22 µM) | 31.7% | 5.8 nM | 0.25 µg/mL (≈ 0.611 µM) | ≤ 0.06 µg/mL | 0% | 0.5 µg/mL (≈ 1.22 µM) | 0.51 nM | 2.4 nM | 1 µg/mL (≈ 2.44 µM) | O=CN(O)C[C@@H](CC1CCCC1)C(=O)N1CCC[C@H]1C(=O)NC(=O)OC1CCC1 | 
0.5 µg/mL (≈ 1.18 µM) | 57.5% | 3.1 nM | 0.125 µg/mL (≈ 0.295 µM) | ≤ 0.06 µg/mL | 0% | 1 µg/mL (≈ 2.36 µM) | 0.26 nM | 1.4 nM | 1 µg/mL (≈ 2.36 µM) | O=CN(O)C[C@@H](CC1CCCC1)C(=O)N1CCC[C@H]1C(=O)NC(=O)OC1CCCC1 | 
0.25 µg/mL (≈ 0.571 µM) | 45.8% | 2.3 nM | 0.125 µg/mL (≈ 0.286 µM) | ≤ 0.06 µg/mL | 0.4% | 1 µg/mL (≈ 2.29 µM) | 0.3 nM | 1.5 nM | 0.5 µg/mL (≈ 1.14 µM) | O=CN(O)C[C@@H](CC1CCCC1)C(=O)N1CCC[C@H]1C(=O)NC(=O)OC1CCCCC1 | 
1 µg/mL (≈ 2.28 µM) | 23% | 3.1 nM | 0.25 µg/mL (≈ 0.569 µM) | ≤ 0.06 µg/mL | 9.5% | 0.5 µg/mL (≈ 1.14 µM) | 0.66 nM | 4.4 nM | 2 µg/mL (≈ 4.55 µM) | O=CN(O)C[C@@H](CC1CCCC1)C(=O)N1CCC[C@H]1C(=O)NC(=O)OC1CCOCC1 | 
0.5 µg/mL (≈ 1.31 µM) | 111% | 4.9 nM | 0.25 µg/mL (≈ 0.654 µM) | ≤ 0.06 µg/mL | 58.6% | 0.5 µg/mL (≈ 1.31 µM) | 0.44 nM | 2 nM | 2 µg/mL (≈ 5.23 µM) | CCNC(=O)NC(=O)[C@@H]1CCCN1C(=O)[C@H](CC1CCCC1)CN(O)C=O | bioavailability [8]: 20%; bioavailability [9]: 100%; AUC/dose (Canis familiaris): 629.9 ng·h/mL/mg/kg; AUC/dose (Rhesus monkey): 111.4 ng·h/mL/mg/kg; log10CFU/ml (Streptococcus pneumoniae [10]): 3.86; log10CFU/ml (Streptococcus pneumoniae [11]): 3.86; clearance [12]: 36.3 mL/min/kg; AUC/dose (Rattus norvegicus): 43.3 ng·h/mL/mg/kg; bioavailability [13]: 30%; clearance [14]: 29.4 mL/min/kg; log10CFU/ml (Haemophilus influenzae [15]): 4.21
≤ 0.06 µg/mL | 92.2% | 3.6 nM | ≤ 0.06 µg/mL | ≤ 0.06 µg/mL |  | 4 µg/mL (≈ 8.72 µM) | 0.12 nM | 0.86 nM | 0.5 µg/mL (≈ 1.09 µM) | O=CN(O)C[C@@H](CC1CCCC1)C(=O)N1CCC[C@H]1C(=O)NC(=O)NCCc1ccccc1 | 
